Results as given in ChEMBL document CHEMBL4334471, “Discovery of 1,8-disubstituted-[1,2,3]triazolo[4,5-c]quinoline derivatives as a new class of Hippo signaling pathway inhibitors” (Bioorg Med Chem Lett, 2019).

Key:
[1] = target: Tyrosine-protein kinase CSK (Homo sapiens) (UniProt P41240); assay: Inhibition of recombinant human CSK assessed as residual activity at 10 uM poly(Glu, Tyr) 4:1 as substrate incubated 40 mins in presence of [gamma-33ATP] by scintillation counting based radiometry assay relative to control
Tyrosine-protein kinase CSK (Homo sapiens), sequence (P41240 2-450 limits assumed): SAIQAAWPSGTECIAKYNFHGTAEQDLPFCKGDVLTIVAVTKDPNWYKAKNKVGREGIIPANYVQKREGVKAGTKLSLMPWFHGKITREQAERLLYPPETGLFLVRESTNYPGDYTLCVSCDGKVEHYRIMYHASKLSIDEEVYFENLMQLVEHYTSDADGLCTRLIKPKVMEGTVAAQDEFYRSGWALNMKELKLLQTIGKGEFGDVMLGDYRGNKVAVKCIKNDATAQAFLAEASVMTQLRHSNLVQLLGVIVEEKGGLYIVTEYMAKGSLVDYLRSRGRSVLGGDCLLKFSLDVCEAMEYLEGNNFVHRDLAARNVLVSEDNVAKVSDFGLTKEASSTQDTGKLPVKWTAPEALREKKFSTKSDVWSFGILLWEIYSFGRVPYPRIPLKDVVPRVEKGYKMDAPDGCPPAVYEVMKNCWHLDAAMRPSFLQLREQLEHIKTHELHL

[2] = target: Mast/stem cell growth factor receptor Kit (Homo sapiens) (UniProt P10721); assay: Inhibition of recombinant human C-Kit (544 to end residues) using poly(Glu, Tyr) 4:1 as substrate assessed as residual activity at 10 uM in presence of [gamma-33ATP] by scintillation counting based radiometry assay relative to control
Mast/stem cell growth factor receptor Kit (Homo sapiens), sequence (P10721 whole entry): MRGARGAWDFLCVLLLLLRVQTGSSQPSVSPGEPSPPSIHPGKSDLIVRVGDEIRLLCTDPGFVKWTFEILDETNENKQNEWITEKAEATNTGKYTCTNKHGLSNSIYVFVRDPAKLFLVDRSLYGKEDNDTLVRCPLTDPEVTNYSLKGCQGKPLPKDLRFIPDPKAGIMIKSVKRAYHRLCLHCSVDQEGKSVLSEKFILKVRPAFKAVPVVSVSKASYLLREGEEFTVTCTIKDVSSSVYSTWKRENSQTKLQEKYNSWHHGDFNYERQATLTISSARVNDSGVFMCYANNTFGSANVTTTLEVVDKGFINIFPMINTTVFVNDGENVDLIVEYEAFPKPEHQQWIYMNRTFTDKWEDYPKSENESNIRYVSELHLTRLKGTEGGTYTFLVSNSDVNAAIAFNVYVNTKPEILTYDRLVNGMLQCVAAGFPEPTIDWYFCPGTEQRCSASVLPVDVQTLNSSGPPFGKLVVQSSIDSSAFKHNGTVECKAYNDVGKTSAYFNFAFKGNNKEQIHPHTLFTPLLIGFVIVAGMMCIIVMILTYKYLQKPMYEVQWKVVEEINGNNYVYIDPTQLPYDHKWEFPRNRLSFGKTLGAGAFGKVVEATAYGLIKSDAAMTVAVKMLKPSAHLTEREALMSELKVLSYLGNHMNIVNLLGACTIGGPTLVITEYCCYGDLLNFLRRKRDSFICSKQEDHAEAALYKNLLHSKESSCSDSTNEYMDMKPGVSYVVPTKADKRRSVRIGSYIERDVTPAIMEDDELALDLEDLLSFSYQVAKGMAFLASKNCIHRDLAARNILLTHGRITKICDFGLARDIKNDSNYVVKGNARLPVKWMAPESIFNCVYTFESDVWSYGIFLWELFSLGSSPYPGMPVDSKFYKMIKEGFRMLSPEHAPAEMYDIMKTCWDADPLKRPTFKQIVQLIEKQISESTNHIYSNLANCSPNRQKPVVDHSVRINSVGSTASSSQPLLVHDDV

[3] = system: Macrophage colony-stimulating factor 1 receptor (Homo sapiens), P07333 [Y969C]; assay: Inhibition of recombinant human FMS Y969C mutant (538 to end residues) assessed as residual activity at 10 uM using EEEEYEEEEEEYYIIEEEEEEYEEEEEEYYEEEEEEKKKK as substrate at 40 mins in presence of [gamma-33ATP] by scintillation counting based radiometry assay relative to control
[4] = target: Serine/threonine-protein kinase WNK3 (Homo sapiens) (UniProt Q9BYP7); assay: Inhibition of recombinant human WNK3 (1 to 434 residues) assessed as residual activity at 10 uM using myelin basic protein as substrate incubated for 40 mins in presence of [gamma33P]ATP by scintillation counting based radiometry assay relative to control
[5] = target: Cyclin-dependent kinase-like 3 (Homo sapiens) (UniProt Q8IVW4); assay: Inhibition of recombinant full length human CDKL3 assessed as residual activity at 10 uM using RRRFRPASPLRGPPK as substrate incubated for 120 mins in presence of [gamma-33ATP] by scintillation counting based radiometry assay relative to control
[6] = organism: Homo sapiens; assay: Inhibition of recombinant human BRSK2 S251I mutant (2 to end residues) assessed as residual activity at 10 uM using KKLNRTLSFAEPG substrate incubated for 40 mins in presence of [gamma-33ATP] by scintillation counting based radiometry assay relative to control
[7] = target: G protein-coupled receptor kinase 3 (Homo sapiens) (UniProt P35626); assay: Inhibition of recombinant full length human GRK3 assessed as residual activity at 10 uM using casein as substrate at 40 mins in presence of [gamma-33ATP] by scintillation counting based radiometry assay relative to control
[8] = target: Calcium/calmodulin-dependent protein kinase type II subunit gamma (Homo sapiens) (UniProt Q13555); assay: Inhibition of recombinant human CaMK2gamma (1 to 330 residues) assessed as residual activity at 10 uM using […] incubated for 40 mins in presence of [gamma-33ATP] by scintillation counting based radiometry assay relative to control
[9] = target: Serine/threonine-protein kinase LATS2 (Homo sapiens, UniProt Q9NRM7); assay: Binding affinity to wild-type human partial length LATS2 (Q641 to V1088 residues) expressed in mammalian expression system assessed as dissociation constant by Kinomescan method
Summary of the method: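 KINOMEscan competition binding assay. Kinase bound at each concentration of test compound was quantified by qPCR and plotted against log10 compound concentration to derive Kd.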

[10] = system: Mast/stem cell growth factor receptor Kit (Homo sapiens), P10721 [V560G]; assay: Inhibition of recombinant human C-Kit V560G mutant (544 to end residues) assessed as residual activity at 10 uM poly(Glu, Tyr) 4:1 as substrate incubated 40 mins in presence of [gamma-33ATP] by scintillation counting based radiometry assay relative to control
Mast/stem cell growth factor receptor Kit (Homo sapiens), P10721 [V560G], sequence (P10721 whole entry V560G): as the sequence (P10721 whole entry) above, with V560G counted along it

[11] = target: [Pyruvate dehydrogenase (acetyl-transferring)] kinase isozyme 4, mitochondrial (Homo sapiens) (UniProt Q16654); assay: Inhibition of recombinant human full length PDHK4 assessed as residual activity at 10 uM using KKKYHGHSMSDPGVSYRT as substrate incubated for 40 mins in presence of [gamma33P]ATP by scintillation counting based radiometry assay relative to control
[Pyruvate dehydrogenase (acetyl-transferring)] kinase isozyme 4, mitochondrial (Homo sapiens), sequence (Q16654 whole entry, looked up): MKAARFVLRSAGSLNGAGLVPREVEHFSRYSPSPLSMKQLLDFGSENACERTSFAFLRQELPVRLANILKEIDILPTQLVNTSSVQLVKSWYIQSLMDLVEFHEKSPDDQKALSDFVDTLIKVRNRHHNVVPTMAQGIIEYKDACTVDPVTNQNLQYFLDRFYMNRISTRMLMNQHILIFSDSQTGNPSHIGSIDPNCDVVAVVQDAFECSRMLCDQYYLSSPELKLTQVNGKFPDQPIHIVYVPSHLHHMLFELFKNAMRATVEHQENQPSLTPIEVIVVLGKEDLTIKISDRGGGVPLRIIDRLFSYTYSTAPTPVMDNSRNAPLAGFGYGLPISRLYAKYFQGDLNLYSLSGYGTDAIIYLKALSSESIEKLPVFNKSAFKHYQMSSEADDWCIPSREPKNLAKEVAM

[12] = target: Protein kinase C gamma type (Homo sapiens) (UniProt P05129); assay: Inhibition of recombinant full-length human PKCgamma assessed as residual activity at 10 uM using histone H1 as substrate incubated for 40 mins in presence of [gamma33P]ATP by scintillation counting based radiometry assay relative to control
[13] = target: Activin receptor type-2A (Homo sapiens) (UniProt P27037); assay: Inhibition of human ACTR2 (162 to end residues) assessed as residual activity at 10 uM using casein as substrate incubated for 120 mins in presence of [gamma-33ATP] by scintillation counting based radiometry assay relative to control
[14] = target: Protein kinase C delta type (Homo sapiens) (UniProt Q05655); assay: Inhibition of recombinant human PKCdelta (2 to end residues) assessed as residual activity at 10 uM using ERMRPRKRQGSVRR as substrate incubated for 40 mins in presence of [gamma33P]ATP by scintillation counting based radiometry assay relative to control
[15] = target: Tyrosine-protein kinase ABL1 (Homo sapiens) (UniProt P00519); assay: Inhibition of human ABL1 (27 to end residues) at 10 uM using EAIYAAPFAKKK as substrate incubated for 40 mins in presence of [gamma-33ATP] by scintillation counting based radiometry assay relative to control; design: scale not given: the % may be the effect or the level left
[16] = target: Insulin receptor (Homo sapiens) (UniProt P06213); assay: Inhibition of human IR activated (1005 to 1310 residues) assessed as residual activity at 10 uM using KKSRGDYMTMQIG as substrate after 40 mins by [gamma-33ATP] radiometric assay relative to control
[17] = system: Hepatocyte growth factor receptor (Homo sapiens), P08581 [D1228N]; assay: Inhibition of recombinant human MET A1209G/V1290L/D1246N mutant (974 to end residues) assessed as residual activity at 10 uM using KKKGQEEEYVFIE as substrate incubated for 40 mins in presence of [gamma-33ATP by scintillation counting based radiometry assay relative to control
[18] = target: Serine/threonine-protein kinase 32A (Homo sapiens) (UniProt Q8WU08); assay: Inhibition of recombinant human full length STK32A assessed as residual activity at 10 uM using casein as substrate incubated for 40 mins in presence of [gamma33P]ATP by scintillation counting based radiometry assay relative to control
Serine/threonine-protein kinase 32A (Homo sapiens), sequence (Q8WU08 whole entry): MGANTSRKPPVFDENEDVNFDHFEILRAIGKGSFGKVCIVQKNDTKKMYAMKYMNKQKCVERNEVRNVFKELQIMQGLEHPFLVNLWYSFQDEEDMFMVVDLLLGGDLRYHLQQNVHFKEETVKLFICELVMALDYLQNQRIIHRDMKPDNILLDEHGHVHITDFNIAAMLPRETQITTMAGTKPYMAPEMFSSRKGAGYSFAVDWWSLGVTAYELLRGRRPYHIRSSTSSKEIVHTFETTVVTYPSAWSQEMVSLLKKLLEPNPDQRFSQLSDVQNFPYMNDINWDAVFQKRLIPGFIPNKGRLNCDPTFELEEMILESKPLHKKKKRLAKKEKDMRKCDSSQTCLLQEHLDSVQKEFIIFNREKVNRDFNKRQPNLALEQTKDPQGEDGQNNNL

[19] = target: Inhibitor of nuclear factor kappa-B kinase subunit epsilon (Homo sapiens) (UniProt Q14164); assay: Inhibition of full length human IKKepsilon assessed as residual activity at 10 uM using peptide as substrate after 40 mins by [gamma-33ATP] radiometric assay relative to control
Inhibitor of nuclear factor kappa-B kinase subunit epsilon (Homo sapiens), sequence (Q14164 whole entry): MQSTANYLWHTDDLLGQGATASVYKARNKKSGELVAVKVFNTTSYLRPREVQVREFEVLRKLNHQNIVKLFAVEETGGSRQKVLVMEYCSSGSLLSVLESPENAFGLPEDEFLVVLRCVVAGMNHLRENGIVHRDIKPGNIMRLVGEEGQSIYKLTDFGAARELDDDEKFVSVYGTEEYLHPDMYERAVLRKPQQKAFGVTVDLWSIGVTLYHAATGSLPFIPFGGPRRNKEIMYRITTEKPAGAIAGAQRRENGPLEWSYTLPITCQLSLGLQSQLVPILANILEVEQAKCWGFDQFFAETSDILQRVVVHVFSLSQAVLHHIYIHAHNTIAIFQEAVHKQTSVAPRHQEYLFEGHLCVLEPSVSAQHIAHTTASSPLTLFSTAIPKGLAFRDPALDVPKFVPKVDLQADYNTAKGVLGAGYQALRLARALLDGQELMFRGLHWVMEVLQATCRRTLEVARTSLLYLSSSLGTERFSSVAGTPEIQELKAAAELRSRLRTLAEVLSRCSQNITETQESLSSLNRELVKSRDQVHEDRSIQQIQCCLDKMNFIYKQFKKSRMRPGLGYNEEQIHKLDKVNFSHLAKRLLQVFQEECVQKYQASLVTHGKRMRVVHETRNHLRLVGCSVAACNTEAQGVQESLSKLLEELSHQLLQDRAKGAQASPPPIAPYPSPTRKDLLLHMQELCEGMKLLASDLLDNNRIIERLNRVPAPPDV

[20] = target: Ribosomal protein S6 kinase alpha-5 (Homo sapiens) (UniProt O75582); assay: Inhibition of recombinant human MSK1 (2 to end residues) assessed as residual activity at 10 uM using GRPRTSSFAEGKK as substrate incubated for 40 mins in presence of [gamma-33ATP by scintillation counting based radiometry assay relative to control
Ribosomal protein S6 kinase alpha-5 (Homo sapiens), sequence (O75582 whole entry, looked up): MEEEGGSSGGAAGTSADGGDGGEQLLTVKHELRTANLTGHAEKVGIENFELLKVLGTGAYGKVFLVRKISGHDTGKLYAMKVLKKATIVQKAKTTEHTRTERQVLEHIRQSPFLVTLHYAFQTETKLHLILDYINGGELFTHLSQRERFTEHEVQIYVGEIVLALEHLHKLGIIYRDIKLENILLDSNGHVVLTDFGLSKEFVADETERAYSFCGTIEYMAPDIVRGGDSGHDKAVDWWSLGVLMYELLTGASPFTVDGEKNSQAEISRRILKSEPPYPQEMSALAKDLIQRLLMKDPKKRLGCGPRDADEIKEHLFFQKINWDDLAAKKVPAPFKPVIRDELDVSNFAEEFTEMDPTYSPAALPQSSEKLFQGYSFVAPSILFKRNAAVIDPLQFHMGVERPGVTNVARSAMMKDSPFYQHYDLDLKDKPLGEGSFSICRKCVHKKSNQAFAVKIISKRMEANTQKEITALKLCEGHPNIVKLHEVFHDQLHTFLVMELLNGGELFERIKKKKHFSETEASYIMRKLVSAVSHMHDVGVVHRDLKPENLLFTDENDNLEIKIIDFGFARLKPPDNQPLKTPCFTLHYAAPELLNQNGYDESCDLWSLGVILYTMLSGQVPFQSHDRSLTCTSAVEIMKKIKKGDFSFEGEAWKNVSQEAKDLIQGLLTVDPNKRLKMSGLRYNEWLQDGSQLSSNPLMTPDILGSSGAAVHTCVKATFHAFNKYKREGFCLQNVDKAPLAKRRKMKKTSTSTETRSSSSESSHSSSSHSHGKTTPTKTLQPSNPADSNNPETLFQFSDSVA

[21] = target: Protein-tyrosine kinase 6 (Homo sapiens) (UniProt Q13882); assay: Inhibition of recombinant full length human BRK assessed as residual activity at 10 uM using poly(Glu, Tyr) 4:1 as substrate incubated for 40 mins in presence of [gamma-33ATP] by scintillation counting based radiometry assay relative to control
Protein-tyrosine kinase 6 (Homo sapiens), sequence (Q13882 whole entry, looked up): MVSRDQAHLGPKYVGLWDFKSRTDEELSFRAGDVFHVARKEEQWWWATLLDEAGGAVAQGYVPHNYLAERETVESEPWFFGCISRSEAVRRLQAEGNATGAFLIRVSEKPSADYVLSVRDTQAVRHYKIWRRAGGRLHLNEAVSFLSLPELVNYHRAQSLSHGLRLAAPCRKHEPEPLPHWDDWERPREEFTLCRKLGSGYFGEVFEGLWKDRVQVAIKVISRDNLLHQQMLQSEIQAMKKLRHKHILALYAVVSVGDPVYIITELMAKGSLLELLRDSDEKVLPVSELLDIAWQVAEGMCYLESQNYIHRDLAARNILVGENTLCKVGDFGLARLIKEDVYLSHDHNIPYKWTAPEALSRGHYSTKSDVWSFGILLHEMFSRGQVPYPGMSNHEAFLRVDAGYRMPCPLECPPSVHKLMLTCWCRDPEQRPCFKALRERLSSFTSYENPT

Question: For `C[C@@H](c1ccccc1)n1nnc2cnc3ccc(-c4cnc5[nH]ccc5c4)cc3c21`, which Activity [1] is on record?
Answer: 74%

Question: And the Activity [2]?
Answer: 103%

Question: And the Activity [3]?
Answer: 52%

Question: And the Activity [4]?
Answer: 99%

Question: What about the Activity [5] of the same molecule?
Answer: 104%

Question: What about the Activity [6] of the same molecule?
Answer: 77%

Question: And the Activity [7]?
Answer: 110%

Question: And the Activity [8]?
Answer: 72%

Question: And the Kd [9]?
Answer: > 10 µM

Question: And the Activity [10]?
Answer: 3%

Question: What about the Activity [11] of the same molecule?
Answer: 69%

Question: And the Activity [12]?
Answer: 83%

Question: And the Activity [13]?
Answer: 101%

Question: What about the Activity [14] of the same molecule?
Answer: 91%

Question: And the Activity [15]?
Answer: -4%

Question: What about the Activity [16] of the same molecule?
Answer: 62%

Question: And the Activity [17]?
Answer: 55%

Question: And the Activity [18]?
Answer: 95%

Question: And the Activity [19]?
Answer: 94%

Question: And the Activity [20]?
Answer: 55%

Question: What about the Activity [21] of the same molecule?
Answer: 21%
